Screening data as filed in PubChem.
KCC2 mod = KCC2 (human) Cl- transport modulation. KCC2 cells, thallium flux FluoZin-2 fluorescence. B-score of Tl+ flux slope (higher = more flux/activation; lower = inhibition) at 10 µM. actives 2.2% (n = 190,000);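 active means thallium flux slope and its plate-corrected score both differing from the plate sample mean at a set confidence after two filtering rounds, in either direction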;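 further: slope of fluorescence scaled to starting intensity during 10 to 20 s after thallium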
CHT allo act = allosterically activates the human high affinity choline transporter; Q9GZV3; CHT-expressing cells, membrane potential dye, choline EC20; active compounds read high; LV-AA mutant CHT in HEK293 cells; B-score at 10 µM; actives 0.49% (n = 310,000); AID 488977;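 active means initial fluorescence not abnormally high and integrated response B-score, plate-corrected, over 3 SD above library mean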
CHT block = human CHT choline transport inhibition | Q9GZV3 | CHT-expressing cells, membrane potential dye, choline response; active compounds read low | B-score at 10 µM | actives 0.86% (n = 310,000);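 active means B-score over 3 SD under the library average, and starting fluorescence ratio not unusually high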;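 further: choline stimulus applied at its EC90 after an EC20 pre-addition; B-score computed on integrated fluorescence ratio after choline addition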
Rad51 HR inh = blocks human Rad51 in homologous recombination. Q06609. hRad51 DNA strand exchange, fluorescence dequenching. inhibition, % at 10 µM. actives 0.085% (n = 200,000);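 active means inhibition above 40% at the single screening dose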;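 further: 0% = DMSO control wells and 100% = blanks with heterologous ssDNA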
Target sequence (Q06609 whole entry, looked up): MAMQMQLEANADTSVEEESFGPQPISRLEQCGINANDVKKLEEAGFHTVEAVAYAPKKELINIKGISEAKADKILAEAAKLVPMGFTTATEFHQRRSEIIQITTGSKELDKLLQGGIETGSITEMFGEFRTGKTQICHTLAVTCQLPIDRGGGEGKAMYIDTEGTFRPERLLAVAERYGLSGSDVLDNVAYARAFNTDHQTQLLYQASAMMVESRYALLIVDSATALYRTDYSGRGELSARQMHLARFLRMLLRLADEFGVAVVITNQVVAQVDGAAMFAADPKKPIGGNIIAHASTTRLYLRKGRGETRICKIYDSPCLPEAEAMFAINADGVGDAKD
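Assay system: Human Rad51 nucleoprotein filaments preassembled on unlabelled ssDNA | Reagent: Donor/quencher-labelled 47-bp dsDNA substrate | Doses: One concentration, 10 µM final | Times: 37 °C 15-min filament assembly, 30-min compound preincubation, 15-min exchange | Technique: Fluorescein emission 520 nm, excitation 485 nm | Benchmarks: Plate control and blank wells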
CHT act confirm = confirmation of human choline transporter (CHT) activators. activation, % at 10 µM. CHT-expressing cells, membrane potential dye fluorescence (FDSS); % of choline EC20–EC90 response window; HEK293 expressing CHT LV-AA mutant; choline added at its EC20. shares compounds with CHT allo act. actives 91% (n = 2,500);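 active means primary screen active, with duplicate mean activation above negative control mean plus 3 SD, cut at about 11% in these data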
HEK293 MP dye = CHT activator counter-screen hit in parental HEK293 cells. ratio readout change at 10 µM, hits read low. membrane potential dye fluorescence (FDSS); measured after EC20 choline addition. actives 62% (n = 2,500). shares compounds with CHT allo act;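 active means duplicate-averaged ratio beyond 3 SD from buffer wells, up or down, though filed actives are nearly all decreases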
* hit, by the source's call; i = inactive; nt = no result given. Most compounds without a hit are left out; they make up all but 2.6% or so of the library.

SMILES | KCC2 mod | CHT allo act | CHT block | Rad51 HR inh | CHT act confirm | HEK293 MP dye
Cc1ccc(-c2cc(C(F)F)nc(NCC3CCCO3)n2)cc1 (stereo unspecified) | -0.068 | i | i | 2 | nt | nt
CCNC(=O)/C(C#N)=C/c1c(N2CCN(C)CC2)nc2c(C)cccn2c1=O | nt | 6.3* | i | nt | 49* | -53*
CSc1nc(SCC(=O)NCC2CCCO2)c2c3c(sc2n1)CN(C)CC3 (stereo unspecified) | 1.5 | 6.5* | i | -1 | 36* | -50*
Cn1c(N=Nc2ccccc2)nc2ccccc21 | -1.8 | 6.4* | i | nt | 29* | -53*
COc1ccc(N2CCN(c3oc(COc4ccc(Cl)cc4)nc3C#N)CC2)cc1 | -0.96 | 8* | i | 18 | 36* | i
CCOc1ccc(Nc2cc(C)nc3ccc(C)cc23)cc1 | nt | i | i | nt | 35* | -47*
CCOC(=O)C1(CCc2ccccc2)CCN(Cc2cc(OC)c(OC)cc2OC)CC1 | nt | 10* | i | nt | 56* | i
Clc1ccc(N/N=C/c2ccncc2)cc1Cl | 0.18 | i | i | 0 | nt | nt
O=C(C(c1ccccc1)c1ccccc1)N1CCN(Cc2ccco2)CC1 | -1 | i | i | -1 | nt | nt
C/C(=N\Nc1cccc(C(=O)O)c1)c1ccc(Cl)s1 | -1.2 | i | i | nt | nt | nt
O=C(COc1cccc2cccnc12)N/N=C1\SCC(=O)N1Cc1ccco1 | nt | 7.2* | i | -4 | 66* | -55*
COc1cc2c(cc1OC)-c1cc3ccc(OC)c(OC)c3c[n+]1CC2 | nt | i | i | nt | 36* | -24*
COc1cc(C(C(=O)NC2CCCC2)N(C(=O)Cc2cccs2)C2CC2)cc(OC)c1OC (stereo unspecified) | -0.012 | i | i | 15 | nt | nt
CC(Nc1ccnc2cc(Cl)ccc12)c1ccc(S(N)(=O)=O)cc1 (stereo unspecified) | nt | i | i | nt | 35* | -46*
COc1ccccc1-n1c(CNc2ccc(F)cc2)nnc1SCC(=O)Nc1cc(C)on1 | 0.38 | i | i | -7 | nt | nt
CCn1c(=O)cc(OCC(=O)NCCCN2CCCC2=O)c2ccccc21 | nt | i | i | nt | nt | nt
COC(=O)c1ccc(N2CCN(C)CC2)c(NC(=O)COc2cccc(C)c2)c1 | nt | i | i | nt | nt | nt
Cc1ccc(NC(=O)C(c2ccccc2)C2CCCC2)cc1 (stereo unspecified) | -0.33 | nt | nt | -2 | nt | nt
CCOC(=O)c1c(C)[nH]c2cc(Br)c(OC)cc12 | 2 | i | i | 17 | nt | nt
COc1ccc(-c2csc3nc[nH]c(=O)c23)cc1OC | nt | i | i | nt | nt | nt
Cc1sc2ncnc(NCCCn3ccnc3)c2c1C | 0.053 | i | i | -4 | 48* | -51*
CCCCCCCCCCOC(=O)Cn1c(COc2ccccc2C)[n+](C)c2ccccc21 | nt | 14* | i | nt | 5 | -46*
CCOC(=O)N1CCN(c2cc(NCCO)c([N+](=O)[O-])c3nonc23)CC1 | -0.18 | i | i | 15 | 39* | -32*
Cc1ccc(NC(=O)C(=O)NCc2ccc(/C=N/NC(=O)c3c(C)nc4ccccn34)o2)cc1 | -0.16 | i | i | -18 | nt | nt
O=C(c1ccccc1CCc1ccccc1)N1CCN(c2ccccn2)CC1 | -2 | 6.5* | i | 2 | 27* | i
SMILES | KCC2 mod | CHT allo act | CHT block | Rad51 HR inh | CHT act confirm | HEK293 MP dye
CC(=O)Nc1ccc(S(=O)(=O)NC2CC3CCC2C3)cc1 (stereo unspecified) | nt | i | i | nt | nt | nt
Cc1ccc(C2/C(=C(/O)c3ccc(Br)cc3)C(=O)C(=O)N2Cc2ccco2)o1 (stereo unspecified) | -1.4 | i | i | -3 | nt | nt
CCN1C(=NCC2CC2)N[C@@H](c2cccc(C(F)(F)F)c2)C(C(=O)OC)=C1C | nt | 11* | i | nt | 25* | i
Cc1cc(N2CCN(Cc3cn(C)nc3-c3ccccc3F)CC2)cc(C)n1 | 0.66 | i | i | 1 | 77* | -74*
Cc1ccc(-n2[nH]c(C)c(CCC#N)c2=O)cc1 | 0.091 | i | i | nt | nt | nt
S=c1nc(-c2ccccc2)n(CCCn2ccnc2)c2c1CCCC2 | 0.93 | i | i | -10 | nt | nt
Cc1cc(-c2ccccc2)nc2[n+]1CCN2C | nt | 7.5* | i | 3 | 61* | -59*
CCN1CCc2c(sc(N)c2C#N)C1 | 0.44 | i | i | nt | 37* | -39*
Nc1ccccc1C(=O)N1CCc2ccccc21 | nt | i | i | nt | nt | nt
COc1ccc(OC)c(NS(=O)(=O)c2ccc(N3CCCC3=O)cc2)c1 | nt | 9.1* | i | 8 | 37* | i
C=CC[n+]1c(-c2ccc(Cl)cc2Cl)csc1Nc1ccc(NC(C)=O)cc1 | -0.78 | 14* | i | 4 | 0 | i
Cc1ccccc1OCc1n(CC(=O)OC2CC(C)CCC2C(C)C)c2ccccc2[n+]1C (stereo unspecified) | -0.96 | i | i | 17 | 14* | i
O=C(NCc1ccco1)/C(=C\C=C\c1ccccc1)NC(=O)c1ccccc1Br | -3.8 | i | i | -6 | nt | nt
COc1ccc(Br)cc1CN(C)CC(=O)Nc1c(Cl)cccc1Cl | -1 | i | i | -4 | 7 | i
O=C(COc1coc(CN2CCc3ccccc32)cc1=O)Nc1ccc([N+](=O)[O-])cc1 | nt | i | i | nt | nt | nt
O=C(COC(=O)CC(c1ccccc1)c1ccccc1)NCc1ccc(Cl)cc1 | -0.037 | i | i | -4 | nt | nt
O=[N+]([O-])c1cccc(-c2nc(-c3ccncc3)no2)c1 | 1 | 7.1* | i | nt | 44* | -43*
Cc1cc(NC(=O)c2ccc(S(=O)(=O)N3CCOCC3)cc2)nc2c1c(=O)oc1ccccc12 | nt | i | i | nt | nt | nt
O=C(COc1ccc(Br)cc1CNC1CCCC1)Nc1ccccc1 | -1.1 | i | i | 0 | 7 | i
CN(C)CCCN(C(=O)c1ccco1)c1nc2c(F)cccc2s1 | 2 | i | i | 0 | 45* | -58*
Cc1ccc2nc3c(cc(C#N)c(=N)n3Cc3cccnc3)c(=O)n2c1 | nt | 8.5* | i | 1 | 41* | -28*
O=C(CCCNC(=O)c1ccc(Cl)cc1)Nc1ccccc1F | nt | i | i | nt | nt | nt
c1cn(CCCNc2ncnc3nc[nH]c23)cn1 | nt | i | i | -6 | nt | nt
Cc1cc(C[n+]2cc(Br)ccc2N)c2ncccc2c1 | -1.6 | 8.5* | i | 23 | 49* | -44*
CC(C(=O)N1CCOCC1)n1cc([N+](=O)[O-])cn1 (stereo unspecified) | 0.35 | i | i | nt | nt | nt
O=[N+]([O-])c1cccc(-c2cc(C(F)(F)F)n3nc(-c4ccccc4)cc3n2)c1 | -0.71 | i | i | -11 | nt | nt
C=CCn1c(Cc2cccs2)nnc1SCC(=O)NCc1ccco1 | nt | i | i | -3 | nt | nt
O=S(=O)(NC1=NCCCCC1)c1ccc2ccccc2c1 | -0.92 | i | i | 7 | nt | nt
